The source made the active and inactive calls. The rule behind the calls is not given here.
Experiments:
[1] = test system: Mus musculus; assay: Analgesic activity in sc dosed Swiss-Webster mouse after 30 mins; type: functional; conditions: 0.5 h
[2] = test system: Mus musculus; assay: Analgesic activity in sc dosed Swiss-Webster mouse time of peak effect; type: functional
[3] = test system: Mus musculus; assay: Analgesic activity in Swiss-Webster mouse assessed as time required for sustainance of activity at 100 mg/kg, sc; type: functional; conditions: route subcutaneous
[4] = test system: Mus musculus; assay: Inhibition of morphine sulfate-induced analgesic activity in Swiss-Webster mouse at 100 mg/kg, sc after 1 hr; type: functional, organism-based; parameters: dose 100 mg/kg
In short: (§1)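 Male Swiss-Webster mice, 20–25 g. Challenge was 10 mg/kg morphine sulfate in 8–10 mice, read by the modified D'Amour–Smith test. Where block was seen, morphine ED50 (95% limits) was found by Litchfield–Wilcoxon.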

[5] = test system: Mus musculus; assay: Inhibition of morphine sulfate-induced analgesic activity in Swiss-Webster mouse at 50 mg/kg, sc after 2 hrs; type: functional, organism-based; parameters: dose 50 mg/kg; in short: as §1
[6] = test system: Mus musculus; assay: Analgesic activity in Swiss-Webster mouse assessed as time required for sustainance of activity at 50 mg/kg, sc; type: functional; conditions: route subcutaneous
[7] = species: Mus musculus; assay: Narcotic agonist activity in morphine-dependent mouse assessed as suppression of abstinence; type: functional, organism-based
In short: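 Single-dose suppression test in morphine-dependent mice after withdrawal (method of Takemori et al.); compound given sc.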

[8] = test system: Mus musculus; assay: Analgesic activity in Swiss-Webster mouse assessed as time required for sustainance of activity at 5 mg/kg, sc; type: functional; conditions: route subcutaneous
[9] = test system: Mus musculus; assay: Inhibition of morphine sulfate-induced analgesic activity in Swiss-Webster mouse at 380 mg/kg, sc after 5.5 hrs; type: functional, organism-based; parameters: dose 380 mg/kg; in short: as §1
[10] = test system: Mus musculus; assay: Analgesic activity in Swiss-Webster mouse assessed as time required for sustainance of activity at 380 mg/kg, sc; type: functional; conditions: route subcutaneous
[11] = test system: Mus musculus; assay: Analgesic activity in Swiss-Webster mouse assessed as time required for sustainance of activity at 20 mg/kg, sc; type: functional; conditions: route subcutaneous
[12] = test system: Mus musculus; assay: Inhibition of morphine sulfate-induced analgesic activity in Swiss-Webster mouse at 100 mg/kg, sc after 2 hrs; type: functional, organism-based; parameters: dose 100 mg/kg; in short: as §1
[13] = test system: Mus musculus; assay: Ratio of morphine ED50 to compound ED50 for sc dosed Swiss-Webster mouse; type: functional
[14] = test system: Mus musculus; assay: Analgesic activity in Swiss-Webster mouse assessed as time required for sustainance of activity at 0.81 mg/kg, sc; type: functional; conditions: route subcutaneous
[15] = test system: Mus musculus; assay: Inhibition of morphine sulfate-induced analgesic activity in Swiss-Webster mouse at 0.81 mg/kg, sc after 2.5 hrs; type: functional, organism-based; parameters: dose 0.81 mg/kg; in short: as §1
[16] = test system: Mus musculus; assay: Inhibition of morphine sulfate-induced analgesic activity in Swiss-Webster mouse at 100 mg/kg, sc after 3 hrs; type: functional, organism-based; parameters: dose 100 mg/kg; in short: as §1
[17] = test system: Mus musculus; assay: Inhibition of morphine sulfate-induced analgesic activity in Swiss-Webster mouse at 350 mg/kg, sc after 2 hrs; type: functional, organism-based; parameters: dose 350 mg/kg; in short: as §1
[18] = test system: Mus musculus; assay: Analgesic activity in Swiss-Webster mouse assessed as time required for sustainance of activity at 350 mg/kg, sc; type: functional; conditions: route subcutaneous
[19] = test system: Mus musculus; assay: Analgesic activity in Swiss-Webster mouse assessed as time required for sustainance of activity at 5.3 mg/kg, sc; type: functional; conditions: route subcutaneous
[20] = test system: Mus musculus; assay: Inhibition of morphine sulfate-induced analgesic activity in Swiss-Webster mouse at 5.3 mg/kg, sc after 3 hrs; type: functional, organism-based; parameters: dose 5.3 mg/kg; in short: as §1

Row | Structure (SMILES) | ED50 [1] | Time [2] | other results
1 | Br.CC1C2Cc3ccc(O)cc3C1(C)CCN2CCc1ccccc1 (stereo unspecified) [PHENAZOCINE HYDROBROMIDE] | 0.53 mg/kg | 30 min | –
2 | CCOC(=O)CCC(=O)Nc1ccccc1CCN1CC[C@]23CCCC[C@H]2[C@H]1Cc1ccc(O)cc13 | > 100 mg/kg | – | Time [3]: 1 h; inhibition [4]: Active
3 | CCOC(=O)/C=C\C(=O)Nc1cccc(CCCN2CC[C@]34CCCC[C@H]3[C@H]2Cc2ccc(O)cc24)c1 | > 100 mg/kg | – | inhibition [5]: Active; Time [6]: 2 h
4 | CC(=O)Oc1ccc2c(c1)[C@@]13CCCC[C@H]1[C@@H](C2)N(CCc1ccc(N2C(=O)C=CC2=O)cc1)CC3 | 0.59 mg/kg | 30 min | inhibition [7]: Active; Time [8]: 4 h
5 | CCOC(=O)/C=C/C(=O)Nc1cccc(CCCN2CC[C@]34CCCC[C@H]3[C@H]2Cc2ccc(O)cc24)c1 | 76.5 mg/kg | 30 min | inhibition [9]: Active; Time [10]: 5.5 h
6 | CC(=O)Oc1ccc2c(c1)[C@@]13CCCC[C@H]1[C@@H](C2)N(CCCc1ccc(N2C(=O)C=CC2=O)cc1)CC3 | > 50 mg/kg | – | inhibition [5]: Active; Time [6]: 2 h
7 | CC(=O)Oc1ccc2c(c1)[C@@]13CCCC[C@H]1[C@@H](C2)N(CCc1ccccc1N1C(=O)C=CC1=O)CC3 | 11.7 mg/kg | 30 min | Time [11]: 2 h
8 | CCOC(=O)/C=C/C(=O)Nc1ccccc1CCN1CC[C@]23CCCC[C@H]2[C@H]1Cc1ccc(O)cc13 | > 150 mg/kg | – | –
9 | CCOC(=O)/C=C/C(=O)Nc1ccc(CCCN2CC[C@]34CCCC[C@H]3[C@H]2Cc2ccc(O)cc24)cc1 | 28.4 mg/kg | 30 min | Time [3]: 2 h; inhibition [12]: Active
10 | O=C(CBr)Nc1ccc(CCN2CC[C@]34CCCC[C@H]3[C@H]2Cc2ccc(O)cc24)cc1 | 0.13 mg/kg | 30 min | Ratio ED50 [13]: 4; Time [14]: 2.5 h; inhibition [15]: Active
11 | CC(=O)Oc1ccc2c(c1)[C@@]13CCCC[C@H]1[C@@H](C2)N(CCCc1ccccc1N1C(=O)C=CC1=O)CC3 | 48.4 mg/kg | 30 min | Time [3]: 3 h; inhibition [16]: Active
12 | O=C1C=CC(=O)N1c1cccc(CCN2CC[C@]34CCCC[C@H]3[C@H]2Cc2ccc(O)cc24)c1 | 11.4 mg/kg | 30 min | Time [11]: 2 h; inhibition [7]: Active
13 | CCOC(=O)CCC(=O)Nc1cccc(CCCN2CC[C@]34CCCC[C@H]3[C@H]2Cc2ccc(O)cc24)c1 | 77.9 mg/kg | 30 min | Time [3]: 1 h; inhibition [4]: Active
14 | CCOC(=O)/C=C/C(=O)Nc1ccccc1CCCN1CC[C@]23CCCC[C@H]2[C@H]1Cc1ccc(O)cc13 | 84 mg/kg | 15 min | inhibition [17]: Active; Time [18]: 2 h
15 | O=C(CBr)Nc1cccc(CCN2CC[C@]34CCCC[C@H]3[C@H]2Cc2ccc(O)cc24)c1 | 0.58 mg/kg | 30 min | Time [19]: 3 h; inhibition [20]: Active
16 | CCOC(=O)/C=C/C(=O)Nc1cccc(CCN2CC[C@]34CCCC[C@H]3[C@H]2Cc2ccc(O)cc24)c1 | 5.6 mg/kg | 60 min | Time [11]: 3 h; inhibition [7]: Active

From ChEMBL document CHEMBL3272313, “3-Hydroxy-17-aralkylmorphinans as potential opiate receptor-site-directed alkylating agents” (J Med Chem, 1977)
